Measurements published in ChEMBL document CHEMBL1142787, “Bicyclic nucleoside inhibitors of Varicella-Zoster virus: the effect of branching in the p-alkylphenyl side chain” (Bioorg Med Chem Lett, 2005).

What was measured:
[1] = Effective concentration required to reduce Varicella Zoster virus OKA plaque formation by using DMSO as solvent; assay type: functional, Human alphaherpesvirus 3
[2] = Minimal cytotoxic concentration required to alter microscopically detectable cell morphology; assay type: functional
Summary of the method: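 Cell morphology scored by microscopy; compounds dissolved in neat DMSO, then diluted in biological media to stock solutions of ca. 50–200 μM with 1% DMSO; MCC recorded as the minimal concentration that alters microscopically detectable morphology.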

[3] = Effective concentration required to reduce thymidine kinase-Varicella Zoster virus YS/R plaque formation by using DMSO as solvent; assay type: functional, Human alphaherpesvirus 3
[4] = test system: HEL (human embryonic lung fibroblasts); assay: Cytotoxic concentration required to inhibit Hel cell growth by using DMSO as solvent

## Nc1nc2c(ncn2COCCO)c(=O)[nH]1 [ACYCLOVIR]
[1]
  EC50: 1.5 µM
[2]
  MCC: > 200 µM
[3]
  EC50: 53 µM
[4]
  CC50: > 400 µM
